Screens deposited in PubChem BioAssay by several laboratories.
Shown are actives, neighbours in structure and some others; about 4.1% of the full set was active somewhere.
KCNK9 block: KCNK9 potassium channel inhibitors, primary screen, HEK293 cells, thallium flux; FluxOR thallium flux fluorescence; stronger effect = lower value; B-score at 10 µM; actives 1.2% (n = 310,000);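 active means ratio B-score over 3 SD below the library mean, with starting fluorescence within 5 SD of its mean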;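 further: negative B-score means less thallium flux so channel inhibition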
Target sequence (Q9NPC2 whole entry, looked up): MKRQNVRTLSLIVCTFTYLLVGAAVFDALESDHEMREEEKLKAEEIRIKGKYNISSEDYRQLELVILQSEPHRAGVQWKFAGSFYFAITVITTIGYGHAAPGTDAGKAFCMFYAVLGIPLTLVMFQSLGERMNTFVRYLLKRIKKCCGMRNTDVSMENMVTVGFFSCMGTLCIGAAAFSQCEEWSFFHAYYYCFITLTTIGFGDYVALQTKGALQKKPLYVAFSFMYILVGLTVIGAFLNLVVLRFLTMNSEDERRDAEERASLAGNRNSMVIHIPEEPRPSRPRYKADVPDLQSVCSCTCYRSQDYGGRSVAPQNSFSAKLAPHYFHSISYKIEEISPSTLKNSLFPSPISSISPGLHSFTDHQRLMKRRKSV
hERG rescue: hERG rescue from dofetilide block, primary screen, cell-based, CHO-hERG, FluxOR thallium flux, dofetilide IC70; Voltage-gated inwardly rectifying potassium channel KCNH2 (Homo sapiens), Q12809; dofetilide IC70 present; activation (rescue from dofetilide block), less the hit threshold, % at 10 µM; actives 0.51% (n = 310,000);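 active means activation above the mean of controls blocked by dofetilide plus 5 SD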;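 further: thallium influx through hERG after potassium depolarization seen as dye fluorescence rise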
KCNQ1 inh: inhibitors of human KCNQ1 channel, primary screen, cell-based, thallium flux, high-throughput. actives 1.3% (n = 310,000). CHO-K1 KCNQ1, FluxOR thallium flux fluorescence; stronger effect = higher value. AID 2642, 2010. Potassium voltage-gated channel subfamily KQT member 1 (Homo sapiens), P51787. B-score at 10 µM;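 active means compounds whose thallium flux B-score, printed positive for inhibition, exceeds three library SD while starting fluorescence stays within three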;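 further: channel opened by potassium depolarization with thallium stimulus after 20 min compound exposure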
KCC2 mod: KCC2 cotransporter modulators, thallium flux, primary screen, cell-based, HEK293 KCC2, FluoZin-2 fluorescence, MLSMR. B-score of Tl+ flux slope (higher = more flux/activation; lower = inhibition) at 10 µM. KCC2 cells, thallium flux FluoZin-2 fluorescence. Solute carrier family 12 member 5 (Homo sapiens), Q9H2X9. actives 2.2% (n = 190,000);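 active means thallium flux slope and its plate-corrected score both differing from the plate sample mean at a set confidence after two filtering rounds, in either direction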;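 further: slope of fluorescence scaled to starting intensity during 10 to 20 s after thallium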
KCNQ1 act: potentiators or activators of KCNQ1 channel, primary screen, cell-based, thallium flux, high-throughput | actives 0.35% (n = 310,000) | B-score at 10 µM | CHO-K1 KCNQ1, thallium flux FluxOR fluorescence; stronger effect = higher value | AID 2648, 2010 | Potassium voltage-gated channel subfamily KQT member 1 (Homo sapiens), P51787;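 active means fluorescence ratio B-score, a plate-corrected score, at least three library SD, with initial intensity B-score within 5 SD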
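System: CHO-K1 cells stably expressing KCNQ1 / Medium: assay buffer for compound exposure, DMSO matched across wells / Reagent: thallium- and potassium-containing depolarizing buffer / Compound: one concentration, matched DMSO / Incubation: 20 min compound pretreatment at room temperature / Measured by: kinetic FluxOR fluorescence, 10 s baseline plus 110 s post-stimulus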
KCNK3 block: human KCNK3 channel inhibitors, primary screen, CHO cells, FluxOR thallium flux, B-score. FluxOR fluorescence; stronger effect = lower value. B-score at 10 µM. actives 0.84% (n = 340,000). AID 602410, 2012;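 active means B-score under library mean minus 4 SD, starting fluorescence ratio at most library mean plus 5 SD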;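 further: more negative B-score means stronger inhibition of thallium flux through KCNK3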
Target sequence (O14649 whole entry, looked up): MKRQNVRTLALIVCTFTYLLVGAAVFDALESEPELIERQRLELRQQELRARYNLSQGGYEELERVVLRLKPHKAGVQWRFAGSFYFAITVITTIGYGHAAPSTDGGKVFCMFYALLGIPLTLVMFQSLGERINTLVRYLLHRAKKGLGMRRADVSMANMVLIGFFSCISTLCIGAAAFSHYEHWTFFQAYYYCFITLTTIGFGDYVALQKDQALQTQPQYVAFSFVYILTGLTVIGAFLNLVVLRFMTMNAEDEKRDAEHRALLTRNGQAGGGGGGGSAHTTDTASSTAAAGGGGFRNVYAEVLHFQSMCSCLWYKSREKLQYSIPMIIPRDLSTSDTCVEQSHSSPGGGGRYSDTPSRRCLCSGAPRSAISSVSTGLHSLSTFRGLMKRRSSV
KCC2 secondary: KCC2 modulators in sodium-free buffer, confirmation, cell-based, HEK293 KCC2, thallium flux, secondary assay; shares compounds with KCC2 mod; FluoZin2 fluorescence; stronger effect = higher value; normalised thallium flux (F/F0 slope) at 10 µM; actives 15% (n = 3,700); AID 1713, 2009;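 active means thallium flux slope above the same plate's solvent-only control mean plus 3 SD; inconclusive means the two replicate wells disagree; inactive means no significant difference from solvent-only control wells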
KCC2 bumet counter: thallium flux persisting under bumetanide in KCC2 cells, confirmation, counter-screen for KCC2 modulator project, cell-based, HEK293 KCC2, FluoZin2, secondary assay 3; shares compounds with KCC2 mod; HEK293-KCC2 + bumetanide/ouabain; stronger effect = higher value; normalized thallium flux at 10 µM; actives 49% (n = 3,700);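 active means thallium entry rate above the same plate's blocked-transporter control wells by more than 3 SD; inconclusive means the two repeat wells disagree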;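 further: raw slope of fluorescence over initial fluorescence between 10 and 20 s after thallium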
KCC2 secondary2: KCC2 modulators without ouabain present, confirmation, cell-based, HEK293 KCC2, thallium flux, FluoZin2, secondary assay 2. shares compounds with KCC2 mod. thallium flux FluoZin2 fluorescence; actives lie on both sides; F/F0 rise rate, 10–20 s post-thallium. normalized thallium flux at 10 µM. actives 23% (n = 3,700). AID 1715, 2009;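 active means thallium flux slope more than 3 SD above or below the plate's solvent-only control mean, mostly below; inconclusive means the two repeat wells disagreed; inactive means no significant shift from solvent-only controls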;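 further: raw slope with 0.1% DMSO as baseline and bumetanide as block control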
HEK293 Tl flux: thallium flux modulation in parental HEK cells, confirmation, counter-screen for KCC2 modulator project, cell-based, counterscreen 1; thallium flux rate (normalised fluorescence) at 10 µM; shares compounds with KCC2 mod; actives 46% (n = 3,700); AID 1716, 2009; HEK293 parental cells, thallium flux FluoZin2, ouabain; baseline-ratio fluorescence slope, 10–20 s after thallium;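 active means thallium flux rate significantly above the same plate's solvent-only control wells, beyond their mean plus 3 SD; inconclusive means the two replicate wells gave conflicting results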
KCC2 ouabain: KCC2 inhibitors and activators, ouabain retest, confirmation, HEK-KCC2 cells; raw Tl+ flux slope (below DMSO = inhibition, above = activation) at 10 µM; actives 48% (n = 3,700); shares compounds with KCC2 mod; HEK293-KCC2, thallium flux FluoZin2 fluorescence; bidirectional: low = inhibitor, high = activator;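 active means thallium flux slope beyond 3 SD from same-plate DMSO control mean in most replicates, usually higher, sometimes lower; inconclusive means repeat tests gave conflicting results; inactive means no significant difference from controls in most replicates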;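 further: slope of initial-normalized fluorescence between seconds 10 and 20 after thallium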
HEK counter2: native HEK Tl+ uptake effects, second counter-screen – HEK cells, counterscreen 2, counter-screen for KCC2 modulator project, confirmation; thallium flux slope at 10 µM; shares compounds with KCC2 mod; actives 33% (n = 3,700); HEK293 parental, thallium flux FluoZin-2 fluorescence slope;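 active means thallium flux slope above the same plate's solvent-control mean plus 3 SD in both duplicate wells; inconclusive means duplicate wells that disagreed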;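 further: run without ouabain in cells lacking the KCC2 cotransporter; slope of fluorescence scaled to its starting value between 10 and 20 s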
Numbers without * were called inactive; i = inactive; ? = inconclusive; . = no result given.

SMILES | KCNK9 block | hERG rescue | KCNQ1 inh | KCC2 mod | KCNQ1 act | KCNK3 block | KCC2 secondary | KCC2 bumet counter | KCC2 secondary2 | HEK293 Tl flux | KCC2 ouabain | HEK counter2
Cc1noc(C)c1CSc1nc2sc(C)c(C)c2c(=O)n1-c1ccccc1 | i | -6 | i | . | i | i | . | . | . | . | . | .
COc1ccc(-c2cc(C(=O)c3c(N)n(C)c(=O)n(C)c3=O)c3ccccc3n2)cc1 | i | -13 | i | 0.0076 | i | i | . | . | . | . | . | .
O=C(NC(=S)Nc1cccnc1Cl)c1ccco1 | i | -5 | i | 25* | i | i | 0.02* | 0.051* | 0.04 | ? | 0.043* | ?
COC(=O)c1cccnc1NC(=S)NC1CCCCC1 | i | 0 | i | 121* | 18* | i | 0.012* | 0.13* | 0.098* | 0.1* | 0.098* | 0.1*
CC(=O)NCC1CCCN(Cc2cn(-c3ccccc3)nc2-c2ccc3c(c2)OCO3)C1 (stereo not given) | i | 0 | i | -0.37 | i | i | . | . | . | . | . | .
COc1ccc(/C=C2\C(=O)NC(=S)N2C(=O)c2ccc(C)cc2)cc1 | i | -1 | i | 7.5* | i | i | 0.0062 | 0.021* | 0.039* | 0.019* | 0.028* | 0.021*
Cc1cc2cc3c(cc2nc1SCc1ccc(C(=O)O)cc1)OCCO3 | i | -6 | i | -4.2* | i | i | 0.0076 | 0.098* | ? | 0.036* | 0.035* | 0.014*
Cc1c(Cl)cccc1NC(=S)N=Nc1c(O)n(CN2CCOCC2)c2ccccc12 | i | 1 | i | 48* | i | i | 0.016* | 0.052* | 0.032 | 0.038* | 0.056* | 0.013*
O=C(/C=C/NCc1cccnc1)c1ccc(Br)cc1 | i | -10 | i | . | i | i | . | . | . | . | . | .
Fc1ccc(NC(=S)Nc2ccc(Cl)cc2Cl)cc1 | i | -8 | i | 4.5* | i | . | 0.01 | 0.042* | 0.035 | 0.016* | ? | 0.013*
CCSc1nc2ccccc2n1CCC(=O)O | i | -5 | i | -0.57 | i | i | . | . | . | . | . | .
COc1ccc(CCNc2cc(-c3ccccc3)nc3ncnn23)cc1 | i | -5 | i | 4.7* | i | i | 0.0071 | 0.0043 | 0.027 | 0.0068 | 0.017 | ?
CC(C)c1ccc(-c2csc(NC(=O)c3cccs3)c2C(=O)O)cc1 | i | -13 | i | 20* | i | i | 0.0072 | 0.045* | 0.027* | 0.021* | ? | ?
CC[C@@]1(C(=O)OC)N[C@H](CN(C)C(=O)Nc2ccc(Cl)cc2)[C@@H]2C(=O)N(Cc3ccccc3)C(=O)[C@@H]21 | . | . | . | . | . | i | . | . | . | . | . | .
COc1cccc(C(=O)Cn2c(N3CCOCC3)nc3c2c(=O)n(C)c(=O)n3C)c1 | i | -7 | i | 0.014 | i | i | . | . | . | . | . | .
CC(=O)Oc1ccc2ccc(=O)oc2c1 | i | -4 | i | -0.44 | i | i | . | . | . | . | . | .
C(=Cc1c[nH]c2ccccc12)c1ccc2ccccc2n1 | . | . | . | . | . | i | . | . | . | . | . | .
CCN(CC)c1ccc2cc(C(=O)Nc3ccccn3)c(=O)oc2c1 | i | -7 | i | i | i | i | 0.0031* | ? | 0.016* | 0.0037* | 0.0054* | 0.0065*
Cc1ccc(OCCC(=O)OCC(=O)N2c3ccccc3CC2C)cc1 (stereo not given) | i | -8 | i | -5.1* | i | i | 0.0077 | 0.0049 | 0.025* | 0.0072 | 0.017* | 0.0096
COc1ccc(/C(N)=N/OC(=O)c2cccs2)cc1 | i | -15 | i | 0.16 | i | i | . | . | . | . | . | .
Cc1ccc(-c2csc3ncn(CC(=O)N4CCOCC4)c(=O)c23)cc1C | i | -7 | i | . | i | i | 0.011 | ? | 0.036 | 0.0048 | 0.021 | 0.012
CC(=O)c1ccc(-c2cccc(-c3cc(=O)oc4ccc(C(C)(C)C)cc34)c2)cc1 | . | . | . | . | . | i | . | . | . | . | . | .
CCN1CCN(C(=O)c2ccc3c(c2)c(C)c(C)n3Cc2ccccc2)CC1 | i | -11 | i | -0.55 | i | i | . | . | . | . | . | .
COc1ccc(N2CCN(C(=O)c3sc4ncn(CC(=O)N5CCCCC5C)c(=O)c4c3C)CC2)cc1 (stereo not given) | i | -3 | i | . | i | i | . | . | . | . | . | .
CC(C)COc1nc2ccccc2nc1C(C#N)C(=O)NC1CCCCC1 (stereo not given) | i | -7 | i | . | i | i | 0.0093 | 0.0058 | 0.03 | 0.0073 | 0.018 | 0.012
Cc1ccc(C(=O)Nc2nc3ccccc3c(=O)s2)cc1 | i | 23* | i | 41* | 35* | i | 0.027* | 0.14* | 0.054* | 0.079* | 0.11* | 0.029*
Cc1sc2nc(C(C)C)nc(SCC(=O)N3CCN(C(=O)c4ccco4)CC3)c2c1C | i | -2 | i | . | i | i | 0.0066 | 0.017* | 0.029 | 0.012* | 0.019 | 0.012*
NNc1nc(C(F)(F)F)nc2ccccc12 | i | -4 | i | . | i | i | . | . | . | . | . | .
